ChEMBL document CHEMBL1136558, “Inhibition of mast cell leukotriene release by thiourea derivatives” (Bioorg Med Chem Lett, 2003)
pIC50: −log10 of the molar value.

System: RBL-2H3
Test: Inhibition of IgE receptor/FcERI mediated leukotriene release from rat RBL-2H3 cells
Format: functional, cell-based
Procedure, shortened: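 RBL-2H3 rat mast cells were sensitized with monoclonal anti-DNP IgE ([…]) for 1 h at 37 °C, washed to remove unbound IgE, and overlaid with PIPES-buffered saline containing 1 mM CaCl2. Cells were preincubated with compound or vehicle, then challenged with 20 ng/mL DNP-BSA for 30 min at 37 °C and centrifuged at 200g for 10 min at 4 °C. LTC4 was measured in cell-free supernatants and reported as IC50.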

Structure (SMILES)	pIC50
Cc1cc(C)nc(N/C(S)=N/[C@@H](C)c2cccc3ccccc23)c1	< 4.00
C[C@H](/N=C(\S)Nc1nc2ccccc2s1)c1cccc2ccccc12	< 4.00
C[C@H](/N=C(\S)Nc1ccc(Br)cn1)c1cccc2ccccc12	< 4.00
Cc1ccc(N/C(S)=N/[C@@H](C)c2cccc3ccccc23)nc1	< 4.00
C[C@@H](/N=C(\S)Nc1ccc(Cl)cn1)c1cccc2ccccc12	< 4.00
C[C@@H](/N=C(\S)Nc1ccccn1)c1cccc2ccccc12	< 4.00
C[C@@H](/N=C(\S)Nc1nccs1)c1cccc2ccccc12	< 4.00
Cc1cc(C)nc(N/C(S)=N/[C@H](C)c2cccc3ccccc23)c1	< 4.00
C[C@H](/N=C(\S)Nc1nccs1)c1cccc2ccccc12	< 4.00
Cc1cccc2sc(N/C(S)=N/[C@H](C)c3cccc4ccccc34)nc12	< 4.00
COc1ccc2nc(/N=C(\S)N[C@H](C)c3cccc4ccccc34)sc2c1	< 4.00

Further lines, results first:

pIC50	Structure (SMILES)
< 4.00	Cc1cccc2sc(N/C(S)=N/[C@@H](C)c3cccc4ccccc34)nc12
< 4.00	C[C@H](/N=C(\S)Nc1ccccn1)c1cccc2ccccc12
5.31	S=C(NCCc1c[nH]c2ccccc12)Nc1ccc(Cl)cn1
5.07	Oc1ccc(CC/N=C(\S)Nc2ccccn2)cc1
4.77	Oc1ccc(CC/N=C(\S)Nc2ccc(Br)cn2)cc1
8.70	CCOC(=O)Cc1csc(/N=C(\S)N[C@H](C)c2cccc3ccccc23)n1
5.21	S=C(NCCc1c[nH]c2ccccc12)Nc1ccc(Br)cn1
8.70	CCOC(=O)Cc1csc(/N=C(\S)N[C@@H](C)c2cccc3ccccc23)n1
4.72	C[C@@H](/N=C(\S)Nc1nc2ccccc2s1)c1cccc2ccccc12
5.17	COc1cc2ncnc(Nc3cc(Br)c(O)c(Br)c3)c2cc1OC
4.90	Oc1ccc(CC/N=C(\S)Nc2ccc(Cl)cn2)cc1
5.80	Cc1cccc(N/C(S)=N/[C@@H](C)c2cccc3ccccc23)n1
4.59	Cc1csc(N/C(S)=N/[C@H](C)c2cccc3ccccc23)n1
8.30	Cc1ccc(N/C(S)=N/[C@H](C)c2cccc3ccccc23)nc1
4.08	Cc1csc(N/C(S)=N/[C@@H](C)c2cccc3ccccc23)n1
